Assays:
[1] = Half life in rat liver microsomes at 1 uM after 30 mins by LC-MSD method; format: ADME, Microsome
Outline: (§1)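 Test compound at 1 μM in 0.1 M KH2PO4 pH 7.4 with liver microsomes (0.5618 mg/mL) at 37 °C. Reaction started with NADPH. Aliquots taken at 0, 10, 20 and 30 min and quenched into equal-volume acetonitrile. Samples centrifuged at 9000g, 4 °C, and supernatants analysed by LC-MSD.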

[2] = Half life in human liver microsomes at 1 uM after 30 mins by LC-MSD method; format: ADME, Microsome; outline: as §1
[3] = Intrinsic clearance in human liver microsomes at 1 uM after 30 mins by LC-MSD method; format: ADME, Microsome; settings: read-out: CLH; outline: as §1
[4] = Intrinsic clearance in rat liver microsomes at 1 uM after 30 mins by LC-MSD method; format: ADME, Microsome; settings: read-out: CLH; outline: as §1
Prolyl endopeptidase FAP = molecular target: T1, Prolyl endopeptidase FAP (Homo sapiens, UniProt Q12884); test: Inhibition at human recombinant FAPalpha
T1 sequence (Q12884 whole entry): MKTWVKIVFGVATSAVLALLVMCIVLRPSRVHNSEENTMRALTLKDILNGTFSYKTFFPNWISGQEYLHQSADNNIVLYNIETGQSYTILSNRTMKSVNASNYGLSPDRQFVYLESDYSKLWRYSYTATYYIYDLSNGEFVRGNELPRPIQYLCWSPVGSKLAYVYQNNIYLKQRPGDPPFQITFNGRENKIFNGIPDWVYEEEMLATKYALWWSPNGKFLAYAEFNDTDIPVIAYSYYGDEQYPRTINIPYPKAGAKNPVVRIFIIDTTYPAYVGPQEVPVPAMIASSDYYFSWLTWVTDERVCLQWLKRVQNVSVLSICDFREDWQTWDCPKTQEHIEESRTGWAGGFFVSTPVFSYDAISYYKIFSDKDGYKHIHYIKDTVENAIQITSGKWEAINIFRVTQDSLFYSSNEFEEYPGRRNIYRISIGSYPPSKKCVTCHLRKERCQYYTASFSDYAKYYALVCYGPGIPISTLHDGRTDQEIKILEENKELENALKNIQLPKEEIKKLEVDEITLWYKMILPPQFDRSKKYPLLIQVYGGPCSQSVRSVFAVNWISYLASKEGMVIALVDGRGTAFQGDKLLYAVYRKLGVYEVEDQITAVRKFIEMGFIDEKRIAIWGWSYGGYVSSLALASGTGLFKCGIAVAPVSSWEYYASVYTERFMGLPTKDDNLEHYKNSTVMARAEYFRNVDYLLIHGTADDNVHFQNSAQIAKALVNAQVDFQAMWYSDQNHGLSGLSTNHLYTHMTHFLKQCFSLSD
Outline: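 Recombinant human FAPα diluted in PBS with 1 mg/mL BSA. Setup as for cell extracts: inhibitor preincubated 5–10 min at room temperature, then Z-Gly-Pro-AMC at 10 μM final. AMC fluorescence (ex/em 360/460 nm) recorded for 30 min at 37 °C.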

| Structure (SMILES) | half-life at 1 µM [1] [min] | half-life at 1 µM [2] [min] | microsomal CLint at 1 µM [3] [µL/min/mg] | microsomal CLint at 1 µM [4] [µL/min/mg] | IC50 (Prolyl endopeptidase FAP) [µM] |
| --- | --- | --- | --- | --- | --- |
| O=C(NCc1ccccc1)c1ccccc1C(=O)N1CCCC1 | 17 | 55 | 25 | 83 |  |
| O=C(NCc1ccccc1)c1ccccc1C(=O)N1CCCCC1 | 4 | 16 | 89 | 311 |  |
| N#C[C@@H]1CS[C@H]2C[C@@H](NC(=O)OCc3ccccc3)C(=O)N12 |  | 134 | 10 |  |  |
| O=C(c1cccc2c1C(=O)N(Cc1ccccc1)C2)N1CCCC1 | 23 | 98 | 14 | 62 | > 100 |
| N#C[C@@H]1CCCN1C(=O)c1ccccc1C(=O)NCc1ccccc1 | 38 | 31 | 44 | 37 | > 100 |
| N#C[C@@H]1CCCN1C(=O)c1cccc2c1C(=O)N(Cc1ccccc1)C2 | 35 | 111 | 13 | 39 | > 100 |
